Bioassay records deposited in PubChem BioAssay by Broad Institute.
An excerpt weighted towards active compounds, which were near 1.7% of everything screened.
CaV13 ICDI inh: Primary screen for inhibitors of IQ motif and Ca2+-dependent inactivation inhibitor domain binding in CACNA1D, Förster resonance energy transfer in living cells, …; 0.098% of 340,000 active; HEK cells, CFP/YFP FRET ICDI-IQ, plate reader, 10 min; percent FRET-ratio fall versus neutral wells; inhibition, % at 12.3 µM;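 active = mean replicate inhibition of at least 30% and at least 1% of replicates passing that level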
Ecoli rRNA inh: inhibits bacterial ribosomal RNA function over humanized ribosomes; E. coli WT GFP vs humanized-ribosome RFP mutants, fluorescence, 24 h; hits give low values; DMSO median 0, no signal -100; 1.6% of 350,000 active; GFP signal change (wild-type ribosome), % (concentration not given with the values);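 active = significant combined selectivity score with lowered wild-type GFP, culture density cut under 30%, mutant RFP and density less affected; inactive = any of these conditions unmet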
Cneo AK release: Cryptococcus neoformans lysis via adenylate kinase release; AID 651654; 0.2% of 360,000 active; lysis activity, % at 15 µM; C. neoformans lysis, adenylate kinase release luminescence, 4 h; normalised: neutral wells 0, clomiphene wells 100;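 active = mean lysis activity across replicates of at least 80%, whatever share of replicates individually reach that level; inactive = mean lysis activity below 80%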
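Test system: log-phase Cryptococcus neoformans yeast cells; Quantity: yeast cell density of 5 × 10^6 cells/mL; Buffer or medium: YPD; Doses: single compound concentration per well; Timing: 4 h at 37 °C static, read 1 h later; Measured by: AK luminescence; Read-out basis: lysis from increased AK signal; Control set: Clomiphene as positive control.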
F508del corr: CFTR F508del correction in bronchial cells; CFBE cells, YFP halide quenching; stimulated with forskolin plus potentiator P3; % fluorescence drop versus neutral controls; activity (quench increase), % at 7.58 µM; 0.36% of 350,000 active; AID 720511;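 active = mean added fluorescence quench of at least 8% versus neutral control, with both replicates also reaching 8%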;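 note: cells transiently co-express mutant CFTR-F508del with the halide-sensitive YFP; corrector assay measuring rescue of mutant channel to the surface after 24 h compound exposure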
Each line names hits and unclear results; the compound was inactive in the other large screens.

O=C(/C=C/C(=O)N1CCc2ccccc2C1)N1CCc2ccccc2C1	Ecoli rRNA inh -22 (no result: Cneo AK release)
CCCC(=O)Nc1ccc2c(c1)C(=O)N(C)C[C@@H](OC)[C@H](C)CN(Cc1ccc(F)cc1)[C@H](C)CO2	none (no result: CaV13 ICDI inh, Cneo AK release)
CS(=O)(=O)N1CCc2cc(-c3csc(NC(=O)C(c4ccccc4)c4ccccc4)n3)ccc21	none (no result: CaV13 ICDI inh, Ecoli rRNA inh, F508del corr)
Cc1cccc(NC(=O)c2cc(-c3ccc(C)c(C)c3O)n[nH]2)c1	Ecoli rRNA inh -17
COc1ccc2c3c([nH]c2c1)[C@@H](CO)N(Cc1ccccc1OC)CC31CN(C)C1	none (no result: CaV13 ICDI inh, Cneo AK release)
Cc1ccc(NC(=O)c2ccc(Br)o2)cc1S(=O)(=O)N(C)C	Ecoli rRNA inh -21.4 (no result: Cneo AK release)
C[C@H]1CN([C@@H](C)CO)S(=O)(=O)c2ccc(C3=CCCC3)cc2O[C@H]1CN(C)CC1CC1	none (no result: CaV13 ICDI inh)
Cc1ccc(NC(=O)COC(=O)c2ccccc2Cl)cc1S(=O)(=O)N(C)C	Ecoli rRNA inh -33.6 (no result: Cneo AK release)
CC(C)Cc1nnc(NS(=O)(=O)c2ccccc2)s1	Ecoli rRNA inh -16.6
CC(=O)N(C)C[C@H]1Oc2cc(C#CC(C)(C)O)ccc2S(=O)(=O)N([C@@H](C)CO)C[C@H]1C	none (no result: CaV13 ICDI inh)
COc1ccc(O)c(C(=O)c2cnn(-c3ccccc3)c2)c1	Ecoli rRNA inh -26.7
C[C@H]1CCCCO[C@@H](CN(C)Cc2ccc(C(=O)Nc3ccccc3N)cc2)[C@@H](C)CN([C@@H](C)CO)C(=O)c2cc(N(C)C)ccc2O1	none (no result: CaV13 ICDI inh, Cneo AK release, F508del corr)
COc1ccc(-n2nnnc2C(c2ccccc2)N2CCN(C/C=C/c3ccccc3)CC2)cc1 (stereo not drawn)	F508del corr 10.4
Cc1cc(N/N=C/c2ccccc2)nc(NCc2ccccc2)n1	Ecoli rRNA inh -35 (no result: CaV13 ICDI inh, F508del corr)
CSc1sc(C(=O)Nc2ccc(F)cc2F)c2c1C=CCC2	Ecoli rRNA inh -26.4
CO[C@@H]1CN(C)C(=O)c2ccc(NC(=O)c3cnccn3)cc2OC[C@H](C)N(C(=O)C2CC2)C[C@H]1C	none (no result: CaV13 ICDI inh)
COc1ccc2c3c([nH]c2c1)[C@@H](CO)N(C(=O)CN(C)C)CC31CCN(CC2CC2)CC1	none (no result: CaV13 ICDI inh, Cneo AK release)
C#Cc1ccc(C(=O)Nc2ccc(N3CCC(C)CC3)c(C(N)=O)c2)cc1	F508del corr 16.0 (no result: Cneo AK release)
c1ccc(CCN(Cc2ccccc2)Cc2nc(C3CC3)no2)cc1	F508del corr 8.9 (no result: Cneo AK release)
Cc1cccc(S(=O)(=O)NNC(=O)c2cc(-c3ccc(F)cc3)nc3ccccc23)c1	none
O=C(CN1c2ccccc2Sc2ccccc21)N/N=C/c1ccc([N+](=O)[O-])cc1	Ecoli rRNA inh -24
CC(=O)c1ccc(-c2ccc(C(=O)NCC(c3ccc(F)cc3)N3CCOCC3)o2)cc1 (stereo not drawn)	none
Cc1ccc(C(=O)NC(=C(Cl)Cl)S(=O)(=O)c2ccc(C)cc2)cc1	none (no result: Ecoli rRNA inh, F508del corr)
COc1ccccc1CNC(=O)CSc1ccccc1	none (no result: Cneo AK release)
CN(C(=O)c1ccccc1OC1CCN(S(C)(=O)=O)CC1)C1CCOC1 (stereo not drawn)	F508del corr 8.5 (no result: Cneo AK release)
O=C(c1ccccc1F)N1C[C@H]2[C@@H](c3ccccc31)[C@@H](CO)N2Cc1ccc2c(c1)OCO2	none (no result: CaV13 ICDI inh)
O=C(C[C@@H]1C[C@@H]2c3cc(NC(=O)Nc4ccc(F)cc4)ccc3O[C@@H]2[C@H](CO)O1)NCC1CC1	none (no result: CaV13 ICDI inh)
COc1ccccc1N(CC(=O)NCCSc1ccccc1)S(=O)(=O)c1ccccc1	Ecoli rRNA inh -31
COc1ccc(-c2c[n+](CC(=O)c3cccs3)c3n2CCC3)cc1	none (no result: Cneo AK release)
COc1cc2c(c(Br)c1N)-c1cc(Br)c(N)cc1C2=O	F508del corr 8.5
Cc1cc(N)n(-c2ccc([N+](=O)[O-])cc2)n1	none (no result: Cneo AK release)
COc1cccc(CNC(=O)C[C@H]2CC[C@H](NC(=O)C3CC3)[C@H](CO)O2)c1	none (no result: CaV13 ICDI inh)
O=C(NNS(=O)(=O)c1ccc(Cl)cc1)c1cc(-c2ccccc2)nc2ccccc12	Ecoli rRNA inh -30.8
CC(C)N1CCN(Cc2ccncc2)CC1CCO (stereo not drawn)	none (no result: Cneo AK release)
COc1ccc(-c2cnc3c(NC=O)cc(-c4ccccc4)cn23)cc1OC	F508del corr 13.2
O=C(N/N=C/c1cccnc1)c1cc(-c2ccc(Cl)cc2)nc2ccccc12	none
Fc1ccc(-c2csc(-c3ccncc3)n2)cc1	none
O=[N+]([O-])c1ccc(C(O)C(CO)NC(=S)Nc2ccccc2)cc1 (stereo not drawn)	Ecoli rRNA inh -44.1 (no result: Cneo AK release)
